In ChEMBL document CHEMBL5303300, “EUbOPEN Chemogenomics Library - Multiplex” (2023):
Values joined by “and” are separate entries in the source; they are usually repeats but may differ in a detail not shown here. Identical values can stand only once.

Legend:
Fibroblast = assay: Multiplex assay against human fibroblast; assay type: toxicity, cell-based; conditions: number of replicates 2
Procedure, shortened: (§1)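 Live cells were stained at seeding with Hoechst33342, BioTracker Green Microtubule Cytoskeleton Dye, MitoTracker Red and Annexin V Alexa Fluor 680. Following compound addition, they were imaged on a CQ1 microscope at 37°C and 5% CO2 and gated by CellPathfinder machine learning into Hoechst high-intensity objects or normal cells, with normal cells split into healthy, pyknosed or fragmented nuclei and pyknosed cells into mitotic or apoptotic. Tubulin, mitochondrial-mass and membrane-permeability phenotypes are per cents of healthy-nucleus cells.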

U2OS = assay: Multiplex assay against U2OS; assay type: toxicity, cell-based; conditions: human, number of replicates 2; procedure, shortened: as §1
[1] = 24 h, 1 µM, compound concentration 1 uM
[2] = 24 h, 10 µM, compound concentration 10 uM
[3] = 48 h, 1 µM, compound concentration 1 uM
[4] = 48 h, 10 µM, compound concentration 10 uM
[5] = 12 h, 1 µM, compound concentration 1 uM
[6] = 12 h, 10 µM, compound concentration 10 uM

Compound: COc1cc(OC)cc(-c2cc3cnc(N)nc3nc2NC(=O)NC(C)(C)C)c1
- Population Hoechst High Intensity Objects (%) (Fibroblast; [1]): 0% and 13%
- Population Membrane Permeable-Phenotype (%) (Fibroblast; [1]): 4% and 6% and 5%
- Population Mitochondria Different-Phenotype (%) (Fibroblast; [1]): 0% and 1%
- Population Mitotic Cells (%) (Fibroblast; [1]): 45% and 46% and 44%
- Population Normal (%) (Fibroblast; [1]): 99% and 86% and 100%
- Population Pyknosed Nuclei (%) (Fibroblast; [1]): 17% and 21% and 24%
- Population Tubulin-Different-Phenotype (%) (Fibroblast; [1]): 12% [middle of 4 runs]
- Total Cell Count (Fibroblast; [1]): 260 and 192 and 201
- Population Apoptotic (%) (Fibroblast; [2]): 57% and 48% and 65% and 58%
- Population Fragmented Nuclei (%) (Fibroblast; [2]): 11% and 13% and 16% and 18%
- Population Healthy Nuclei (%) (Fibroblast; [2]): 63% and 67% and 70% and 66%
- Population Hoechst High Intensity Objects (%) (Fibroblast; [2]): 0%
- Population Membrane Permeable-Phenotype (%) (Fibroblast; [2]): 5% and 1% and 4%
- Population Mitochondria Different-Phenotype (%) (Fibroblast; [2]): 0% and 1%
- Population Mitotic Cells (%) (Fibroblast; [2]): 42% and 51% and 34% and 41%
- Population Normal (%) (Fibroblast; [2]): 100% and 99%
- Population Pyknosed Nuclei (%) (Fibroblast; [2]): 25% and 18% and 13% and 15%
- Total Cell Count (Fibroblast; [2]): 187 and 175 and 231 and 236
- Population Apoptotic (%) (Fibroblast; [3]): 70% and 65% and 60% and 68%
- Population Fragmented Nuclei (%) (Fibroblast; [3]): 10% and 18% and 12% and 15%
- Population Healthy Nuclei (%) (Fibroblast; [3]): 75% and 63% and 65%
- Population Hoechst High Intensity Objects (%) (Fibroblast; [3]): 0% and 18%
- Population Membrane Permeable-Phenotype (%) (Fibroblast; [3]): 2% and 10% and 8% and 6%
- Population Mitochondria Different-Phenotype (%) (Fibroblast; [3]): 0%
- Population Mitotic Cells (%) (Fibroblast; [3]): 29% and 34% and 40% and 31%
- Population Normal (%) (Fibroblast; [3]): 100% and 81%
- Population Pyknosed Nuclei (%) (Fibroblast; [3]): 13% and 17% and 12% and 19%
- Population Tubulin-Different-Phenotype (%) (Fibroblast; [3]): 7% and 10% and 9% and 6%
- Total Cell Count (Fibroblast; [3]): 266 and 238 and 205 and 226
- Population Apoptotic (%) (Fibroblast; [4]): 74% and 66% and 75% and 69%
- Population Fragmented Nuclei (%) (Fibroblast; [4]): 13% and 10% and 16% and 18%
- Population Healthy Nuclei (%) (Fibroblast; [4]): 65% and 67% and 71% and 69%
- Population Hoechst High Intensity Objects (%) (Fibroblast; [4]): 0%
- Population Membrane Permeable-Phenotype (%) (Fibroblast; [4]): 8% and 0% and 5% and 4%
- Population Mitochondria Different-Phenotype (%) (Fibroblast; [4]): 1% and 0%
- Population Mitotic Cells (%) (Fibroblast; [4]): 25% and 33% and 24% and 30%
- Population Normal (%) (Fibroblast; [4]): 100%
- Population Pyknosed Nuclei (%) (Fibroblast; [4]): 20% and 22% and 12%
- Total Cell Count (Fibroblast; [4]): 190 and 176 and 237 and 215
- Population Apoptotic (%) (U2OS; [5]): 80% [middle of 4 runs]
- Population Fragmented Nuclei (%) (U2OS; [5]): 11% and 5% and 6% and 4%
- Population Healthy Nuclei (%) (U2OS; [5]): 80% and 87% and 83% and 89%
- Population Hoechst High Intensity Objects (%) (U2OS; [5]): 0%
- Population Membrane Permeable-Phenotype (%) (U2OS; [5]): 2% and 0% and 1%
- Population Mitochondria Different-Phenotype (%) (U2OS; [5]): 0%
- Population Normal (%) (U2OS; [5]): 100%
- Population Pyknosed Nuclei (%) (U2OS; [5]): 7% and 6% and 10% and 5%
- Population Tubulin-Different-Phenotype (%) (U2OS; [5]): 52% and 94% and 55% and 80%
- Population Healthy Nuclei (%) (U2OS; [6]): 85% and 60% and 88% and 65%
- Population Hoechst High Intensity Objects (%) (U2OS; [6]): 0%
- Population Membrane Permeable-Phenotype (%) (U2OS; [6]): 6% [middle of 4 runs]
- Population Mitochondria Different-Phenotype (%) (U2OS; [6]): 0% and 4%
- Population Normal (%) (U2OS; [6]): 99% and 100%
- Population Pyknosed Nuclei (%) (U2OS; [6]): 10% and 15% and 6% and 9%
- Population Tubulin-Different-Phenotype (%) (U2OS; [6]): 64% [middle of 4 runs]
- Population Apoptotic (%) (U2OS; [1]): 60% and 84% and 50%
- Population Fragmented Nuclei (%) (U2OS; [1]): 3% and 1% and 2%
- Population Healthy Nuclei (%) (U2OS; [1]): 89% and 90% and 82% and 86%
- Population Hoechst High Intensity Objects (%) (U2OS; [1]): 1% and 0%
- Population Membrane Permeable-Phenotype (%) (U2OS; [1]): 0% and 3% and 1%
- Population Mitochondria Different-Phenotype (%) (U2OS; [1]): 1% and 0%
- Population Normal (%) (U2OS; [1]): 98% and 100%
- Population Pyknosed Nuclei (%) (U2OS; [1]): 6% and 8% and 14% and 11%
- Population Tubulin-Different-Phenotype (%) (U2OS; [1]): 56% and 85% and 53% and 83%
- Population Apoptotic (%) (U2OS; [2]): 54% [middle of 4 runs]
- Population Healthy Nuclei (%) (U2OS; [2]): 83% and 68% and 84% and 72%
- Population Hoechst High Intensity Objects (%) (U2OS; [2]): 0%
- Population Membrane Permeable-Phenotype (%) (U2OS; [2]): 4% [middle of 4 runs]
- Population Mitochondria Different-Phenotype (%) (U2OS; [2]): 1% and 8% and 0%
- Population Normal (%) (U2OS; [2]): 100%
- Population Pyknosed Nuclei (%) (U2OS; [2]): 10% and 16% and 9% and 13%
- Population Tubulin-Different-Phenotype (%) (U2OS; [2]): 62% [middle of 4 runs]
- Population Apoptotic (%) (U2OS; [3]): 50% and 84% and 60% and 74%
- Population Fragmented Nuclei (%) (U2OS; [3]): 3% and 2% and 4%
- Population Healthy Nuclei (%) (U2OS; [3]): 86% and 88% and 92%
- Population Hoechst High Intensity Objects (%) (U2OS; [3]): 0%
- Population Membrane Permeable-Phenotype (%) (U2OS; [3]): 1% and 0%
- Population Mitochondria Different-Phenotype (%) (U2OS; [3]): 0% and 1%
- Population Normal (%) (U2OS; [3]): 100%
- Population Pyknosed Nuclei (%) (U2OS; [3]): 10% and 8% and 4% and 7%
- Population Tubulin-Different-Phenotype (%) (U2OS; [3]): 70% and 90% and 59% and 84%
- Population Apoptotic (%) (U2OS; [4]): 48% and 69% and 66% and 78%
- Population Healthy Nuclei (%) (U2OS; [4]): 87% and 68% and 86% and 64%
- Population Hoechst High Intensity Objects (%) (U2OS; [4]): 0%
- Population Membrane Permeable-Phenotype (%) (U2OS; [4]): 2% and 9%
- Population Mitochondria Different-Phenotype (%) (U2OS; [4]): 0% and 3% and 1%
- Population Mitotic Cells (%) (U2OS; [4]): 33% [middle of 4 runs]
- Population Normal (%) (U2OS; [4]): 100% and 99%
- Population Pyknosed Nuclei (%) (U2OS; [4]): 10% and 16% and 17%
- Population Tubulin-Different-Phenotype (%) (U2OS; [4]): 67% [middle of 4 runs]
